procasp3 activ: activators of human procaspase-3 D3A mutant, primary screen, biochemical, absorbance, PC-3 D3A mutant, single concentration | recombinant procaspase-3 D3A, Ac-DEVD-pNA absorbance 405 nm | 330,000 compounds, 0.11% hits | AID 463141, 2010 | activation, % at 8.5 µM | Caspase-3 (Homo sapiens), P42574;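 active = activation above the mean of all tested compounds plus 3 SD, cut at about 21% in these data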;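 also: 0% = DMSO alone and 100% = DMSO wells spiked with extra 5 µM PC-3 D3A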
Target sequence (P42574 whole entry D9A/D28A/D175A): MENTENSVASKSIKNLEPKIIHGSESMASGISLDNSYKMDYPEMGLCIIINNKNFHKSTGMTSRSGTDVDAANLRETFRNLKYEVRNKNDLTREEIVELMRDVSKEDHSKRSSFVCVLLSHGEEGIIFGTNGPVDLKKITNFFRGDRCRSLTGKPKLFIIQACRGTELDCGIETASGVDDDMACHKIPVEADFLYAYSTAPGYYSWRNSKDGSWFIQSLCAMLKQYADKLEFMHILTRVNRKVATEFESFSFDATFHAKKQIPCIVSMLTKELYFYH
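Assay system – Procaspase-3 D3A mutant · Benchmarks – DMSO low control, extra-enzyme high control · Technique – 405 nm absorbance of p-nitroaniline, reads at 0 and 120 min · Doses – 8.5 µM nominal · Measure – % activation between DMSO and enzyme-spiked controls · Also added – Ac-DEVD-pNA chromogenic peptide substrate · Schedule – 1 h compound preincubation, 2 h substrate hydrolysis at 25 °C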
LYPLA1 inh: LYPLA1 inhibitors, primary screen, counter-screen for PME1 inhibitor project, biochemical, fluorescence polarization, FP-Rh probe ABPP; Acyl-protein thioesterase 1 (Homo sapiens), O75608; recombinant LYPLA1; inhibition, % at 5.9 µM; 320,000 compounds, 0.16% hits; AID 2174, 2009;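 active = inhibition above the mean of all tested compounds plus 3 SD, set per campaign, cut at about 14% in these data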;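 also: inhibitors block serine hydrolase probe labeling of LYPLA1 so polarization falls; 0% = enzyme with DMSO and 100% = wells lacking LYPLA1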
PREPL inh: PREPL enzyme inhibitors, primary screen, biochemical, fluorescence polarization. Prolyl endopeptidase-like (Homo sapiens), Q4J6C6. inhibition, % at 5.96 µM. recombinant PREPL, fluorescence polarization activity-based probe. 320,000 compounds, 0.68% hits;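 also: 0% = enzyme with DMSO and 100% = wells lacking enzyme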
proCasp7 act: procaspase-7 activators, primary screen, counter-screen for procaspase-3 activator project, biochemical, absorbance, HTS, human; Caspase-7 (Homo sapiens), P55210; recombinant procaspase-7, Ac-DEVD-pNA absorbance 405 nm; D23A/D198A/D206A triple mutant, cannot self-cleave; scale: DMSO 0, 5 µM enzyme 100; activation, % at 8.5 µM; 330,000 compounds, 0.093% hits; AID 463210, 2010;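 active = percent activation above the screen-wide mean plus 3 SD, cut at about 25% in these data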
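buffer or medium = Zinc-free HEPES/NaCl buffer, pH 7.4 | material = Procaspase-7 triple mutant (PC-7 D3A) | input = 2 µM procaspase-7 mutant as dispensed | signal = Epi-absorbance of released pNA at 405 nm, two timepoints | timing = 1 h preincubation, 2 h reaction | replicates = singlicate compound testing | evaluation = % activation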
LYPLA2 inh: LYPLA2 inhibitors, primary screen, counter-screen for PME1 inhibitor project, biochemical, fluorescence polarization, FP-Rh probe ABPP; AID 2177, 2009; recombinant LYPLA2; 320,000 compounds, 0.38% hits; Acyl-protein thioesterase 2 (Homo sapiens), O95372; inhibition, % at 5.9 µM;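 active = inhibition above the screen-wide mean plus 3 SD, limit set per campaign, cut at about 26% in these data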;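 also: 0% = LYPLA2 with DMSO and 100% = wells lacking LYPLA2 enzyme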
Target sequence (O95372 whole entry, looked up): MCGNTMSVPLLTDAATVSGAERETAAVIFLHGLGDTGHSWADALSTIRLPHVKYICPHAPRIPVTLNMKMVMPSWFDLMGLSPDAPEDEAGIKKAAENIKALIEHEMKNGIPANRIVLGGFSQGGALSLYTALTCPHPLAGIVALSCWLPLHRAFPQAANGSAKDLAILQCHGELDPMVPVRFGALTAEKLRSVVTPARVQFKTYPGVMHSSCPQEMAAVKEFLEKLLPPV
PREPL inh cf: human PREPL enzyme inhibitors, confirmation, biochemical, fluorescence polarization; inhibition, % at 5.96 µM; shares compounds with PREPL inh; recombinant PREPL, fluorescence polarization activity probe; 2,000 compounds, 67% hits;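 also: 0% = protein with DMSO and 100% = wells lacking protein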
Starred values were filed as active, the others as inactive; / = no result given. The list is not random: actives were taken first. Their share in the collection is about 1.1%. Rule as the data show it, unless noted: active = inhibition above about 43%; inactive = the rest.

SMILES	procasp3 activ	LYPLA1 inh	PREPL inh	proCasp7 act	LYPLA2 inh	PREPL inh cf
COc1ccc(-c2cc(C(=O)N3CCN(c4ccccc4)CC3)c3ccccc3n2)cc1OC	7	-4	-46	16	-1	/
N#C/C(=C\c1ccccc1C(=O)O)c1nc2ccccc2[nH]1	2	-3	34	-2	-1	/
CC1(NC(=O)CSc2nnc(-c3c[nH]c4ccccc34)n2C2CC2)CCS(=O)(=O)C1 (stereo not drawn)	-1	-1	-1	-2	2	/
O=C(NCCCN1CCOCC1)c1cc(S(=O)(=O)N2CCOCC2)ccc1Cl	2	/	9	4	/	/
CCCCN1C(=N)N([C@@H](CCC)CN2CCC[C@H]2CN2C(N)=NC[C@@H]2Cc2ccccc2)C[C@H]1[C@H](C)CC	4	/	45*	-5	/	47*
CN(C)c1ccc(/C=C/C(=O)c2ccc3c(c2)OCO3)cc1	-31	-5	52*	-36	-5	27
CC(=O)c1ccc(N2Cc3ccccc3/C2=N\C(=O)Nc2ccc(Cl)cc2)cc1	4	-14	-14	7	-29	/
CC(C)(C)[C@H]1COC(=O)[C@@H](Cc2ccc(F)cc2)CC/C=C/C[C@@H](CC(=O)N[C@@H](CO)Cc2ccccc2)C(=O)N1	7	/	32	6	/	/
COc1ccc(Cc2nc(C)cc(Cl)n2)cc1[N+](=O)[O-]	4	2	18	0	1	/
Cc1ccc(CNc2ccc3c(c2)ncn3C(C)(C)C)cc1	2	1	49*	-10	2	46*
COc1cc(C(=O)NC(=S)Nc2ccc(N3CCCC3)cc2)cc(OC)c1OC	-10	-1	69*	-15	3	46*
O=C(NCC(c1ccc(F)cc1)N1CCOCC1)c1ccc([N+](=O)[O-])o1 (stereo not drawn)	7	/	19	7	/	/
C[C@]12C(=O)N(c3ccc(Br)cc3)C(=O)N1[C@H]1c3ccccc3OC[C@@H]1[C@H]2c1ccccc1	0	/	0	4	/	/
CCCC(=O)N/N=C1\CS(=O)(=O)N(C)c2ccsc21	4	-5	-1	5	-13	/
CCN1C(=O)[C@H]2[C@@H](c3ccc(-c4ccc(F)cc4)cc3)N3CCCC[C@@]3(C(=O)OC)[C@H]2C1=O	12	-2	45*	-6	2	40
O=C(NCCc1ccccc1)c1ccc2c(=O)[nH]c3c(C(=O)NCC4CCCO4)sc(=S)n3c2c1 (stereo not drawn)	-3	5	93*	-2	14	90*
Cc1ccccc1Cn1ccc(=NCc2ccccc2)cc1	-15	1	17	5	5	/
C#CCOCCOCCOCCNc1nc(N2CCN(C(=O)CCCCCCCCCCNC(=O)[C@H](CCCCN)n3cc(CCO)nn3)CC2)nc(N2CCN(C(=O)CCCCCCCCCCNC(=O)[C@H](CCCCN)n3cc(CCO)nn3)CC2)n1	-1	2	58*	7	-1	47*
O=C(NCCc1c[nH]c2ccccc12)C(=O)NCC(c1ccco1)N1CCN(c2ccccc2)CC1 (stereo not drawn)	14	-3	46*	-2	0	33
Cc1cc(C)c(NC(=O)CS(=O)CC(=O)N2CCN(c3cccc(C)c3C)CC2)c(C)c1 (stereo not drawn)	2	0	10	6	-5	/
CCCCN1C(=N)N([C@@H](CCC)CN2CCC[C@H]2CN2C(N)=NC[C@H]2CC(C)C)C[C@H]1Cc1ccccc1	9	/	48*	6	/	49*
CCS(=O)(=O)c1ccc(C(=O)Nc2ccccc2OC)c(Cl)c1Cl	4	2	2	7	8	/
COc1ccc(NCC(=O)N/N=C/C=C\c2ccccc2)cc1	-8	-2	67*	-15	2	46*
c1ccc2c(c1)nc(NCCN1CCOCC1)c1nncn12	-3	6	1	-4	9	/
COc1ccc2cc1Oc1ccc(cc1)C[C@H]1c3cc(c(OC)cc3CCN1C)Oc1c(OC)c(OC)cc3c1[C@@H](C2)N(C)CC3	-6	-2	52*	2	-4	48*
SMILES	procasp3 activ	LYPLA1 inh	PREPL inh	proCasp7 act	LYPLA2 inh	PREPL inh cf
CN(C)c1ccc(N=C/C=C2\N(C)c3ccccc3C2(C)C)cc1	-15	-1	70*	-19	-2	68*
Cc1ccc(Nc2nnc(SC/C(O)=C(\C#N)c3nc4ccccc4[nH]3)s2)c(C)c1	2	-8	49*	0	-4	41
O=C(Nc1ccc(Cl)cc1)Nc1ccc2c(c1)N1CCN=C1S2	3	-12	58*	3	-2	37
CN(C)c1nc(-c2ccccn2)nnc1-c1ccccc1	-1	0	52*	0	-3	79*
Oc1ccccc1N1CCN(c2ccc3ccccc3n2)CC1	-1	-1	54*	1	3	42
O=S(=O)(c1cccc(C(F)(F)F)c1)N1CCN(S(=O)(=O)c2ccc3c(c2)OCCO3)CC1	-3	/	15	-5	/	/
Cc1ccc(-c2csc(N3CCN(c4cc5c(cc4Cl)nc(-c4ccncc4)n5CCN4CCCCC4)CC3)n2)cc1	-10	-2	45*	-24	-5	37
O=C(NCCCN1CCN(c2ccccc2F)CC1)Nc1ccc(F)cc1	2	-4	18	11	4	/
C[C@H](CO)N1C[C@H](C)[C@@H](CN(C)S(=O)(=O)c2ccc(F)cc2)Oc2ccc(NC(=O)Nc3ccc4c(c3)OCO4)cc2C1=O	0	/	45*	4	/	48*
COc1cc(O)c(C(CC(=O)N2CCN(c3ccccc3)CC2)c2ccc(N(C)C)cc2)c(OC)c1 (stereo not drawn)	4	-2	54*	13	-3	48*
COc1ccc(C2=NOC(Cn3nc(-c4ccccc4C)cc3C(=O)O)C2)cc1 (stereo not drawn)	-1	1	11	6	0	/
CCOC(=O)c1ccc2ncc(C(=O)OCC)c(Nc3ccc(N4CCOCC4)cc3)c2c1	3	3	45*	9	3	42
O=c1cc(-c2ccc(O)cc2)oc2c1ccc1ccccc12	-8	-5	0	4	-2	/
CCOc1cc(N2CCOCC2)c(OCC)cc1NC(=O)COC(=O)COc1ccc(C#N)cc1	9	6	2	-5	0	/
CN1CCN(C(=O)C2=C[C@@H](c3ccc4c(c3)OCO4)C[C@@H](OCc3ccc(CO)cc3)O2)CC1	1	-1	45*	-6	-2	54*
Cc1ccc(Nc2nc(-c3c(C)nc4ncccn34)cs2)cc1	2	3	51*	-19	7	45*

Bioassay records deposited in PubChem BioAssay by The Scripps Research Institute Molecular Screening Center.
